Assay outcomes: PubChem, Johns Hopkins Ion Channel Center
An excerpt weighted towards active compounds, which were near 3.5% of everything screened.
MrgX1 antag – antagonists of human MrgX1 receptor, primary screen, HEK293 cells, Fluo-4 calcium flux. BAM8-22 antagonism; active compounds read low. B-score at 10 µM. 310,000 tested, 1.3% active. AID 588676, 2011;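 active = calcium-response B-score plate-corrected more than 3 library SD below zero, starting fluorescence within 5 deviations, no agonist response on first addition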;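 also: peak minus trough fluorescence over baseline after final BAM8-22 challenge near maximal dose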
Target sequence (Q96LB2 whole entry, looked up): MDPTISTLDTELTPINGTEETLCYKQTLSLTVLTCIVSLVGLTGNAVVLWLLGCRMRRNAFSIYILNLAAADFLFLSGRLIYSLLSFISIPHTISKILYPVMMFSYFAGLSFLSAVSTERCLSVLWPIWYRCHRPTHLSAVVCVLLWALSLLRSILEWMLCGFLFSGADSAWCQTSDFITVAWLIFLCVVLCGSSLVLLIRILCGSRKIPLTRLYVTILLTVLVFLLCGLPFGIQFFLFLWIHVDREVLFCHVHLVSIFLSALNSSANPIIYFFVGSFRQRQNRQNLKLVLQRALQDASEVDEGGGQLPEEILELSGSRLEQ
MrgX1 agonist – agonists of human MrgX1 receptor, primary screen, HEK293 cells, Fluo-4 calcium flux; Fluo-4 calcium fluorescence, agonist mode; active compounds read high; B-score at 10 µM; 310,000 tested, 0.44% active; Mas-related G-protein coupled receptor member X1 (Homo sapiens), Q96LB2;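 active = calcium response B-score plate-corrected fluorescence ratio at least 3 library SD, with starting fluorescence B-score inside 5 SD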
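Material: MrgX1-expressing HEK293 cells / Dosing: compound as first of three additions / Incubation: overnight seeding, then 1 h dark dye loading / Signal: Fluo-4 NW calcium fluorescence / Evaluation: B-scored fluorescence response ratio / Benchmarks: positive and negative control wells on each plate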
MrgX1 allo act – positive allosteric modulators of MrgX1, primary screen, HEK293 cells, Fluo-4 calcium flux. Mas-related G-protein coupled receptor member X1 (Homo sapiens), Q96LB2. FDSS; active compounds read high. B-score at 10 µM. 310,000 tested, 0.63% active. AID 588675, 2011;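 active = plate-corrected calcium response at least 3 library SD above typical, normal starting fluorescence, not activating the receptor alone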;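 also: compound read alongside a low EC10 to EC30 dose of BAM8-22 agonist; peak minus trough fluorescence over baseline measured at the second addition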
RGS4 block – RGS4 inhibitors, primary screen, cell-based, HEK293 M3R inducible RGS4, calcium flux; AID 463165, 2010; Fluo-4 calcium flux; active compounds read high; triggered by carbachol at its EC20; 310,000 tested, 0.45% active; Regulator of G-protein signaling 4 (Homo sapiens), P49798; B-score at 10 µM;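 active = B-score, a plate-corrected calcium signal, over three deviations above library mean, with baseline fluorescence within five deviations of library mean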;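 also: RGS4 expression induced by doxycycline in cells with stable M3 receptor; B-score is computed from the integrated fluorescence ratio over baseline after carbachol; higher B-score means a larger calcium signal and so more RGS4 inhibition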
Target sequence (P49798 whole entry, looked up): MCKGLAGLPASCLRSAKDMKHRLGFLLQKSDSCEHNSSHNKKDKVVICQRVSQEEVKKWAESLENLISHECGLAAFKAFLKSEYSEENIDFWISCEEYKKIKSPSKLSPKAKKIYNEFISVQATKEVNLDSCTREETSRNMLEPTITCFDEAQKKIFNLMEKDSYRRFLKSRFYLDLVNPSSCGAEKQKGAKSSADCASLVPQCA
RGS4 pot – RGS4 potentiators or activators, primary screen, cell-based, HEK293 M3R inducible RGS4, calcium flux | AID 463111, 2010 | carbachol calcium flux Fluo4; active compounds read low | 310,000 tested, 0.92% active | B-score at 10 µM;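 active = B-score of the integrated calcium signal more than 4 SD below the library mean, with starting fluorescence not abnormally high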;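 also: negative B-score means reduced calcium response which marks RGS4 activation or potentiation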
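Test system: HEK293 cells with stable M3R and inducible RGS4; also added: carbachol at ECmax as muscarinic agonist stimulus; schedule: dye loading 30 min 37 °C, buffer rest 30 min RT; technique: kinetic calcium fluorescence imaging with Fluo4-AM dye, 2 µM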
* = called active by the depositor; i = inactive; . = not tested or not shown.

SMILES | MrgX1 antag | MrgX1 agonist | MrgX1 allo act | RGS4 block | RGS4 pot
CC(=O)CSc1nnc(-c2ccc(S(=O)(=O)N3CCCC3)cc2)n1C | i | i | i | i | i
O=C1S/C(=C\c2ccc(N3CCOCC3)o2)C(=O)N1Cc1c(F)cccc1Cl | i | 56* | i | i | i
CCCCCCCCNC(=O)c1ccc(C)cc1 | i | 32* | i | i | i
O=C(Nc1ccccc1)/C(=C/c1ccc(F)cc1)NC(=O)c1ccco1 | i | i | i | i | i
O=C(CN(CC1CCCO1)C(=O)CNS(=O)(=O)c1ccc(F)cc1)NC1CCCCC1 (configuration not stated) | i | i | i | i | i
O=C(Nc1ccc(O)cc1)c1ccc2c(c1)C(=O)N(N1C(=O)c3ccccc3C1=O)C2=O | -5.8* | i | i | i | i
COc1ccc(NC(=O)C/C(C)=N/NC(=O)COc2ccc(OC)cc2)cc1 | i | i | i | i | i
CCc1ccc(NC(=O)CCCN2C(=O)C3CC=CCC3C2=O)cc1 (configuration not stated) | i | i | i | i | i
Nc1ccccc1SC1CC(=O)N(c2ccccc2Cl)C1=O (configuration not stated) | i | i | i | i | i
CCCCCC(=O)Nc1ccc(C(=O)COC(=O)CN2C(=O)NC3(CCCC3)C2=O)cc1 | i | i | i | i | i
Cc1ccc(C(=O)NCC(=O)OC(C)C(=O)Nc2ccc(N(C)C)cc2)cc1C (configuration not stated) | i | i | i | i | i
Cc1ccc(S(=O)(=O)Oc2ccccc2/C=C2/SC(=O)NC2=O)cc1 | i | 27* | i | i | i
Cc1ccc(F)c(Oc2cc(NN3CCCCC3)c([N+](=O)[O-])cc2[N+](=O)[O-])c1 | i | i | i | i | -7.4*
COc1cccc([C@@H]2CC=C(C(=O)O)[C@H](c3ccccc3F)N2S(=O)(=O)c2ccc(C)cc2)c1 | i | i | 8.3* | . | .
C=CCN1C(c2cccc(C(F)(F)F)c2)=CS/C1=C(/C#N)c1nnc(N2CCOCC2)n1-c1ccccc1 | i | 45* | i | i | i
COc1ccc(C(=O)NCCCNC(=O)c2ccccn2)cc1 | i | i | i | i | i
COc1ccc(C(=O)c2ccc(Cl)c([N+](=O)[O-])c2)cc1 | i | i | 7* | i | i
COc1cc(C(=O)N2CCCCCCC2)ccc1OC1CCN(C(C)=O)CC1 | i | i | i | i | i
CCCCCCCCCCOC(=O)C[N+](C)(C)C/C=C(/C)Cl | -5.3* | i | i | i | i
COc1ccc(N2CC(C(=O)OCC(=O)Nc3cccc(C)c3)CC2=O)cc1 (configuration not stated) | i | i | i | i | i
COC(=O)c1cc2c(ccn2-c2ccc(F)cc2)n1Cc1ccc(OC)cc1 | i | i | i | i | i
CCN(CC(=O)NCCc1ccc(S(N)(=O)=O)cc1)Cc1ccccc1 | i | i | i | i | i
CCOC(=O)c1ccc(OCCOc2cccc(C)c2)cc1 | i | i | i | i | i
CCc1ccc(C(C(=O)NCc2ccc(OC)cc2)N(CCOC)C(=O)Cc2cccs2)cc1 (configuration not stated) | i | i | i | i | i
O=C1Nc2ccccc2C1=Nc1ccc(Br)cc1 | i | i | i | i | i
SMILES | MrgX1 antag | MrgX1 agonist | MrgX1 allo act | RGS4 block | RGS4 pot
CCN(C(=O)COC(=O)CCc1c[nH]c2ccccc12)c1c(N)n(Cc2ccccc2)c(=O)[nH]c1=O | i | i | i | i | i
C=CC[n+]1c(-c2ccc(Cl)cc2Cl)csc1Nc1c(C)n(C)n(-c2ccccc2)c1=O | i | 28* | i | i | i
Nc1nc2c(s1)CCc1c-2cnn1-c1ccccc1 | i | 33* | i | i | i
CCCCCc1ccc(OCCCC[n+]2cccc(C)c2)c(CCCCC)c1 | i | i | i | i | -8.7*
Cc1oc2c(cc(NS(=O)(=O)c3ccc(F)cc3)c3ccccc32)c1C(=O)O | i | i | i | i | i
c1ccc(Cn2nnc3c(N4CCCC4)ncnc32)cc1 | i | i | i | i | i
Cc1cc(C)nc(N2CCC(C(=O)N3CCN(c4cc(Cl)ccc4C)CC3)CC2)n1 | i | i | i | i | -7.3*
Cc1cccc(C)c1C(=NCCN(C)C)c1ccccc1 | i | i | i | i | i
CCN(CC)CCN(C)C(=O)CCc1nnc(-c2ccc(C)s2)o1 | -6.6* | i | i | i | i
Cc1csc2nc(SCC(=O)Nc3ccccc3F)[nH]c(=O)c12 | i | i | i | i | i
Cn1c(COc2ccc(F)cc2)nnc1SCC(=O)NC1CC1 | i | i | i | i | i
COc1ccc(CCNC(=O)COC(=O)/C=C/c2ccc(OC)c(OC)c2)cc1 | -4.5* | i | i | i | i
COc1cc2c(cc1OC)-c1cc(NC3CCCCCC3)nc(=O)n1CC2 | -6.2* | i | i | i | i
O=C(CN1C(=O)NC2(CCOc3ccccc32)C1=O)c1ccc(Br)cc1 (configuration not stated) | i | i | i | i | i
N#C/C(=C\c1ccc(O)cc1)C(=O)N1CCCC1 | i | i | i | i | i
CCN(C(=O)CN1C(=O)COc2ccc(S(=O)(=O)N3CCCCCC3)cc21)c1cccc(C)c1 | i | 38* | i | i | i
O=C(NCCc1nnc2ccc(SCC(=O)N3CCCC3)nn12)c1ccc(F)cc1 | i | i | i | i | i
O=C(Cc1cccs1)NNC(=S)NC(=O)c1ccccc1 | i | 43* | i | i | i
COc1ccc(CN(CC(=O)NCc2ccccc2)C(=O)CCC(=O)Nc2nccs2)cc1 | i | i | 12* | i | i
Cn1c(=O)cc(OCC(=O)NCCCN2CCN(Cc3ccccc3)CC2)c2ccccc21 | -4.5* | i | i | i | i
CCOC(=O)c1ccc(N=c2ssnc2Cl)cc1 | . | . | . | i | i
